Data reported in ChEMBL document CHEMBL1125720, “Long-acting dihydropyridine calcium antagonists. 6. Structure-activity relationships around 4-(2,3-dichlorophenyl)-3-(ethoxycarbonyl)-2-[(2-hydroxyethoxy)methyl]-5 -(methoxycarbonyl)-6-methyl-1,4-dihydropyridine” (J Med Chem, 1991).

How the values were obtained:
[1] = Selectivity index calculated as the ratio of Calcium pIC50 to that of negative inotropy IC25; type: functional
Cavia porcellus = species on record: Cavia porcellus; test: Evaluated for the negative ionotropy logarithm of the molar concentration required to depress contraction in the Langendorff-perfused guinea pig heart by 25%; type: functional
Method in brief: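 Negative inotropy measured in vitro in a Langendorff-perfused guinea pig heart. Read-out is the molar concentration that depresses contraction by 25%, reported as pIC25.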

Rattus norvegicus = species on record: Rattus norvegicus; test: Evaluated for the negative logarithm of the molar concentration required to block [Ca2+] induced contraction of K+ depolarized rat aorta by 50%.; type: functional
Method in brief: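 Rat aorta depolarized with potassium, then contracted by adding calcium. Read-out is the molar concentration that inhibits the calcium-induced contraction by 50%, reported as pIC50.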

[2] = Compound was evaluated for the plasma half-life to investigate its pharmacokinetic profile in dogs after intravenous administration.; type: ADME, organism-based, Canis lupus familiaris; conditions: dog
[3] = Compound was evaluated for the volume of distribution to investigate its pharmacokinetic profile in dogs after intravenous administration.; type: ADME, organism-based, Canis lupus familiaris; conditions: dog, in vivo, read-out: Volume of distribution
[4] = Compound was evaluated for the plasma clearance to investigate its pharmacokinetic profile in dogs after intravenous administration.; type: ADME, organism-based, Canis lupus familiaris; conditions: dog

Row | Compound | Selectivity index [1] | pIC25 (Cavia porcellus) | IC50 (Rattus norvegicus) [µM] | half-life [2] [h] | Vd [3] [L/kg] | clearance [4] [mL/min/kg]
1 | CCO/C(O)=C1\C(COCC(C)(O)CN)=NC(C)=C(C(=O)OC)C1c1cccc(Cl)c1Cl (configuration not stated) | 2 | 6.5 | 0.158 | – | – | –
2 | CCO/C(O)=C1\C(COCC(C)(C)O)=NC(C)=C(C(=O)OC)C1c1cccc(Cl)c1Cl (configuration not stated) | 10 | 7.2 | 0.00631 | – | – | –
3 | CCCOCC1=C(C(=O)OCC)C(c2cccc(Cl)c2Cl)/C(=C(\O)OC)C(C)=N1 (configuration not stated) | 20 | 6.2 | 0.0316 | – | – | –
4 | CCO/C(O)=C1\C(COCC(C)(O)Cn2cncn2)=NC(C)=C(C(=O)OC)C1c1cccc(Cl)c1Cl (configuration not stated) | 3 | 7.2 | 0.02 | – | – | –
5 | CCO/C(O)=C1\C(COCC(C)(O)Cc2ccccn2)=NC(C)=C(C(=O)OC)C1c1cccc(Cl)c1Cl (configuration not stated) | 2 | 7.5 | 0.0631 | – | – | –
6 | COC(=O)C1=C(C)NC(C)=C(C(=O)OC)C1c1ccccc1[N+](=O)[O-] [NIFEDIPINE] | 8 | 7.5 | – | – | – | –
7 | CCO/C(O)=C1\C(COCC(C)(O)Cn2ccnc2)=NC(C)=C(C(=O)OC)C1c1cccc(Cl)c1Cl (configuration not stated) | 1.6 | 7.2 | 0.0398 | – | – | –
8 | CCO/C(O)=C1\C(COCC(C)(O)CSc2ncccn2)=NC(C)=C(C(=O)OC)C1c1cccc(Cl)c1Cl (configuration not stated) | 1.6 | 7.4 | 0.0251 | – | – | –
9 | CCO/C(O)=C1\C(COCCOC)=NC(C)=C(C(=O)OC)C1c1cccc(Cl)c1Cl (configuration not stated) | 30 | 6 | 0.0316 | – | – | –
10 | CCO/C(O)=C1\C(COCC(C)(O)CNc2ncccn2)=NC(C)=C(C(=O)OC)C1c1cccc(Cl)c1Cl (configuration not stated) | 2 | 7.1 | 0.0398 | – | – | –
11 | CCO/C(O)=C1\C(COCC(C)O)=NC(C)=C(C(=O)OC)C1c1cccc(Cl)c1Cl (configuration not stated) | 3 | 7.3 | 0.0158 | – | – | –
12 | CCO/C(O)=C1\C(COCC(C)(O)CO)=NC(C)=C(C(=O)OC)C1c1cccc(Cl)c1Cl (configuration not stated) | 4 | 7 | 0.0251 | – | – | –
13 | CCO/C(O)=C1\C(COCC(C)(O)c2ccco2)=NC(C)=C(C(=O)OC)C1c1cccc(Cl)c1Cl (configuration not stated) | 16 | 6.6 | 0.0158 | – | – | –
14 | CCO/C(O)=C1\C(COCCO)=NC(C)=C(C(=O)OC)C1c1cccc(Cl)c1Cl (configuration not stated) | 10 | 7.4 | 0.00398 | 7.3 | 6 | 9.6
15 | CCO/C(O)=C1\C(COCC(O)CO)=NC(C)=C(C(=O)OC)C1c1cccc(Cl)c1Cl (configuration not stated) | 8 | 6.9 | 0.0158 | – | – | –
